PMC8239543 (Clinical and Translational Science, 2021)
Like-named read-outs stand apart in the source and are kept apart here.

What was measured:
Population PK = experiment: Population PK; design: species or system human; settings: for Food effect against fasted on KA: covariate multiplier
Procedure, shortened: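 Plasma GBPA came from 14 multiple-dose subjects (372 points) and 10 earlier single-dose fasted subjects (47 points). Modelling used NONMEM with FOCE and interaction. Doses were converted to GBPA equivalents by molecular-weight ratio. One- and two-compartment models with first-order absorption and linear elimination were tested, with additive, proportional or combined residual error. Between-subject variability and interoccasion variability were log-normal, and food condition was tested as a covariate.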

SARS‐Cov‐2 infection = settings: read-out: EC50 value of GBPA that inhibited SARS-CoV-2 infection; cited from earlier work
[1] = assay type: in vivo, human; settings: for AUC(0-t) / Tmax / half-life / Cmax: male, human, plasma, 600 mg; for AUC(0-t) / Tmax / half-life: oral; for AUC(0-t): AUC4h; for Cmax: po, 600 mg camostat mesylate oral
Procedure, shortened: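 Night doses were fasted. Cohort 1 took daytime doses after a meal, except a fasted day-1 morning dose. Cohort 2 dosed 30 min premeal on day 1, then 1 h premeal. Plasma GBPA was measured by LC-MS/MS and analysed noncompartmentally. Food ratios came from a mixed-effects model on ln Cmax and AUC24h.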

[2] = cited from earlier work
[3] = cited from earlier work; remark: listed apart in the source
[4] = cited from earlier work; remark: listed apart in the source
[5] = Solubility / Biopharmaceutics Classification System class; assay type: physicochemical; settings: inferred from solubility and structure-suggested poor permeability
TMPRSS2 = settings: cited from earlier work
[6] = Phase I safety and tolerability assessment; assay type: in vivo, human; settings: for safety and tolerability: multiple administration, healthy adults
Procedure, shortened: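 Healthy Japanese men took 600 mg orally four times daily on day 1 and days 3–9. Monitoring throughout covered symptoms, physical examination, and supine blood pressure and pulse. It also covered temperature, oxygen saturation, weight, hematology, biochemistry, coagulation and spot urinalysis. ECGs were 12-lead plus monitor, and adverse events were recorded.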

[7] = tested on: SARS‐CoV‐2 infection of a cell line derived from human airway epithelial cells (Calu‐3); settings: cited from earlier work
[8] = in vivo
[9] = Cohort 2, Day 1, 30 min before a meal
[10] = Cohort 2, Day 3, 1 h before a meal
[11] = Cohort 2, Day 9, 1 h before a meal
[12] = Cohort 1, Day 1, Fasted, mean (SD)
[13] = Cohort 1, Day 3, Fed, mean (SD)
[14] = Cohort 1, Day 9, Fed, mean (SD)
[15] = Cohort 2, Day 1, 30 min before a meal, mean (SD)
[16] = Cohort 2, Day 3, 1 h before a meal, mean (SD)
[17] = Cohort 2, Day 9, 1 h before a meal, mean (SD)

## N=C(N)Nc1ccc(C(=O)Oc2ccc(CC(=O)O)cc2)cc1 [GBPA, 4‐(4‐guanidinobenzoyloxy)phenylacetic acid]
Population PK; 30 min before a meal, FIXED
  Food effect against fasted on KA: 1.0 FIXED
Population PK; 1 h before a meal, FIXED
  Food effect against fasted on KA: 1.0 FIXED
Population PK; Fed
  Food effect against fasted on KA: 0.0807
Population PK; PopPK fixed effect estimate
  Absorption rate constant (KA): 5.91 h⁻¹
  Lag time: 0.319 h
Population PK; interoccasion variability
  IOV on FA: 35.8 % CV
  IOV on KA: 105 % CV
Population PK; intra-subject variability
  Proportional residual error: 0.39 % CV
Population PK; male, human, plasma, oral
  Vd/F: 904 L
  clearance: 11300 mL/min
SARS‐Cov‐2 infection
  EC50: 0.178 µM
[1]; 1 h before a meal
  exposure of GBPA compared with the fasted state: no significant difference
[1]; Cohort 1, Day 3, Fed
  AUC4h against fasted, geometric mean ratio (95% confidence interval): 0.31 (0.23, 0.43)
  Cmax against fasted, geometric mean ratio (95% confidence interval): 0.28 (0.18, 0.42)
[1]; Cohort 1, Day 9, Fed
  AUC4h against fasted, geometric mean ratio (95% confidence interval): 0.30 (0.21, 0.43)
  Cmax against fasted, geometric mean ratio (95% confidence interval): 0.27 (0.17, 0.42)
[1]; [9]
  AUC4h against fasted, geometric mean ratio (95% confidence interval): 0.43 (0.29, 0.64)
  Cmax against fasted, geometric mean ratio (95% confidence interval): 0.50 (0.31, 0.86)
[1]; [10]
  AUC4h against fasted, geometric mean ratio (95% confidence interval): 0.53 (0.31, 0.91)
  Cmax against fasted, geometric mean ratio (95% confidence interval): 0.57 (0.30, 1.08)
[1]; [11]
  AUC4h against fasted, geometric mean ratio (95% confidence interval): 0.79 (0.46, 1.37)
  Cmax against fasted, geometric mean ratio (95% confidence interval): 0.95 (0.51, 1.75)
[1]; administered after a meal and at 30 min before a meal
  Cmax and AUC relative to values under fasted conditions: not more than 50%
[1]; after a meal and 30 min before a meal
  exposure of GBPA compared with the fasted state: significantly lower
[1]; [12]
  AUC(0-t): 0.683 µg·h/mL
  Cmax: 0.371 µg/mL
[1]; [13]
  AUC(0-t): 0.206 µg·h/mL
  Cmax: 0.0958 µg/mL
[1]; [14]
  AUC(0-t): 0.194 µg·h/mL
  Cmax: 0.0935 µg/mL
[1]; [15]
  AUC(0-t): 0.227 µg·h/mL
  Cmax: 0.177 µg/mL
[1]; [16]
  AUC(0-t): 0.366 µg·h/mL
  Cmax: 0.218 µg/mL
[1]; [17]
  AUC(0-t): 0.556 µg·h/mL
  Cmax: 0.367 µg/mL
[1]; Tmax, Cohort 1, Day 1, Fasted, median (range)
  Tmax: 1 h
[1]; Tmax, Cohort 1, Day 3, Fed, median (range)
  Tmax: 2 h
[1]; Tmax, Cohort 1, Day 9, Fed, median (range)
  Tmax: 2 h
[1]; Tmax, Cohort 2, Day 1, 30 min before a meal, median (range)
  Tmax: 1 h
[1]; Tmax, Cohort 2, Day 3, 1 h before a meal, median (range)
  Tmax: 1 h
[1]; Tmax, Cohort 2, Day 9, 1 h before a meal, median (range)
  Tmax: 1 h
[1]; half-life, plasma GBPA elimination
  half-life: < 2 h
[1]; median Tmax, fasted conditions, 30 min before a meal, and 1 h before a meal
  Tmax: 1 h
[1]; median Tmax, fed conditions
  Tmax: 2 h
[1]; t1/2, Cohort 1, Day 1, Fasted, mean (SD), n = 6
  half-life: 1.58 h
[1]; t1/2, Cohort 1, Day 3, Fed, mean, n = 2
  half-life: 1.33 h
[1]; t1/2, Cohort 1, Day 9, Fed, mean (SD), n = 3
  half-life: 1.16 h
[1]; t1/2, Cohort 2, Day 1, 30 min before a meal, mean (SD)
  half-life: 1.35 h
[1]; t1/2, Cohort 2, Day 3, 1 h before a meal, mean (SD), n = 6
  half-life: 1.05 h
[1]; t1/2, Cohort 2, Day 9, 1 h before a meal, mean (SD)
  half-life: 0.962 h

## CN(C)C(=O)COC(=O)Cc1ccc(OC(=O)c2ccc(NC(=N)N)cc2)cc1.CS(=O)(=O)O [camostat mesylate, dimethylcarbamoylmethyl 4‐(4‐guanidinobenzoyloxy)phenylacetate monomethanesulfonate]
[2]
  half-life in human plasma: ≤ 1 min
[3]
  presence in plasma after oral administration: not detectable
[4]
  solubility: soluble
[5]
  Biopharmaceutics Classification System class: class 3
TMPRSS2
  TMPRSS2 inhibition: inhibited
[6]; 600 mg q.i.d.
  findings in safety laboratory values, vital signs, or ECG parameters: no clinically significant findings
  serious adverse events or deaths: no serious adverse events or deaths
  safety and tolerability: no safety concerns were raised
[6]; 600 mg q.i.d., listed as Camostat mesylate
  safety and tolerability: safe and tolerated
[6]; all subjects
  QTcF change from baseline: ≤ 60 ms
[6]; any postbaseline visit, all subjects
  QTcF interval: ≤ 480 ms
[7]
  SARS-CoV-2 infection of Calu-3 cells: prevented
[8]
  human equivalent dose converted from the dog NOAEL: 3333 mg
